One may read the Km as the concentration of substrate that gives half-maximal velocity.

Where two headings read alike, the source gives them in different places. Peptide text beside a SMILES is read from it. * marks the point of attachment. AMC = Cc1cc(=O)oc2cc(N*)ccc12; Cbz = O=C(OCc1ccccc1)*

These results are taken from PMC6636858 (European journal of medicinal chemistry, 2019).

Test [1] concerns the target human CatB (Homo sapiens, UniProt P07858). In words: SDS-PAGE autoradiography of adduct formation with purified CatB. The following applies: E-64 10 μM or N1 20 μM. It is filed as biochemical.
The test system of test [2] is HT-29 cells. As to the kind of experiment: SDS-PAGE autoradiography of intracellular adducts in cell lysate. The format is cell-based, human. The settings on record: E-64 10 μM or N1 20 μM. In a few lines:
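HT-29 cells (1 × 10^6/well) incubated 4 h at 37 °C with radioconjugate (20 μCi, 0.74 MBq, in 1 mL medium), ± E-64 (10 μM as added) or N1 (20 μM as added). Cells PBS-washed and given fresh medium. At chosen times, pooled from 3 wells, trypsinized and lysed in RIPA plus protease inhibitor (15 min on ice). Cleared lysate heated in SDS sample buffer (85 °C, 2 min) and run on 16% Tris-glycine gel (110 V, 90 min).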

For test [3], the target named is human CatL (Homo sapiens, UniProt P07711). In words: SDS-PAGE autoradiography of adduct formation with purified CatL. It is filed as biochemical. The following applies: E-64 10 μM or N1 20 μM.
Test [4] addresses T1, Cathepsin L (Cat L, human liver) (Homo sapiens, UniProt P07711). The following applies: read-out: Michaelis-Menten constant (Km), literature value; CatL; cited from earlier work.
Test [5] deals with T1, Cathepsin L (Cat L, human liver). As to the kind of experiment: CatL inhibition constants / Km, fluorogenic substrate Z-Phe-Arg-AMC. It is filed as biochemical.
Test [6] addresses T2, Cathepsin B (CatB, human liver) (Homo sapiens, UniProt P07858). The settings on record: read-out: Michaelis-Menten constant (Km), reported value; cited from earlier work.
Test [7] concerns the target T2, Cathepsin B (CatB, human liver). In words: CatB inhibition constants / Km, fluorogenic substrate Z-Arg-Arg-AMC. It is filed as biochemical.

T1 sequence (P07711 114-288 limits assumed): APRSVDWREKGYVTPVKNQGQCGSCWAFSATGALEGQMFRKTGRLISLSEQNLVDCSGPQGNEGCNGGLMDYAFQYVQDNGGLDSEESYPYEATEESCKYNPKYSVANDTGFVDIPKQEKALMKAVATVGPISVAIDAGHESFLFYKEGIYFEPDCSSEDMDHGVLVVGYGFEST
T1 sequence (P07711 292-333 limits assumed): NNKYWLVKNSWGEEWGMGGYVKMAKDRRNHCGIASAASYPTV
Chain of human CatL (P07711 114-288 limits assumed): as the sequence (P07711 114-288 limits assumed) above
Chain of human CatL (P07711 292-333 limits assumed): as the sequence (P07711 292-333 limits assumed) above

In the case of `CC(C)C[C@H](NC(=O)[C@H]1O[C@@H]1C(=O)O)C(=O)NCCCCN=C(N)N` [E-64], the “effect of co-incubated agent on ^177Lu-NE1a adduct formation with CatB” value in test [1] was “prevented adduct formation”. Moreover, the “effect of co-incubated agent on ^177Lu-NE1a intracellular adduct formation” value in test [2] is given as “unaffected”. Besides, the “effect of co-incubated agent on ^177Lu-NE1a adduct formation with CatL” value in test [3] was “prevented adduct formation”.
Turning to `Cc1cc(=O)oc2cc(NC(=O)C(CCCN=C(N)N)NC(=O)C(Cc3ccccc3)NC(=O)OCc3ccccc3)ccc12` (stereo not drawn) [Z-Phe-Arg-AMC] (Cbz-Phe-Arg-{AMC}; configuration not given here), the Km in test [4] is 21.5 ± 3.2 µM; in test [5] (read-out: Michaelis-Menten constant (Km), CatL substrate), 36 ± 3 µM.
With `Cc1cc(=O)oc2cc(NC(=O)[C@H](CCCN=C(N)N)NC(=O)[C@H](CCCN=C(N)N)NC(=O)OCc3ccccc3)ccc12` [Z-Arg-Arg-AMC] (Cbz-Arg-Arg-{AMC}), the Michaelis constant (Km) in test [6] is 390 ± 20 µM; in test [7] (read-out: Michaelis-Menten constant (Km), CatB substrate), 189 ± 2 µM.
Regarding “3-(((S)-1-(((S)-1-((2-azidoethyl)amino)-5-guanidino-1-oxopentan-2-yl)amino)-4-methyl-1-oxopentan-2-yl)carbamoyl)oxirane-2-carboxylic acid [1a]”, the “second order rate constant ki/Ki” value is 130000 ± 1900 M⁻¹ s⁻¹ in test [7] (CatB) and 16000 ± 1300 M⁻¹ s⁻¹ in test [5] (CatL).
Turning to `CC(C)C[C@H](NC(=O)CCC(=O)O)C(=O)N[C@@H](CCCNC(=N)N)C(=O)NCCN=[N+]=[N-]` [1b, 4-(((S)-1-(((S)-1-((2-azidoethyl)amino)-5-guanidino-1-oxopentan-2-yl)amino)-4-methyl-1-oxopentan-2-yl)amino)-4-oxobutanoic acid], the “inhibition of CatB” value in test [7] (over the test concentration ranges) was “No inhibition”.
